pEC50, pIC50: −log10 of the molar value.
Key:
[1] = Stability in human plasma assessed as parent compound remaining measured at 15 mins; format: ADME, cell-free; settings: read-out: Stability
[2] = Stability in human plasma assessed as parent compound remaining measured at 30 mins; format: ADME, cell-free; settings: read-out: Stability
[3] = Stability in human plasma assessed as parent compound remaining measured at 120 mins; format: ADME, cell-free; settings: read-out: Stability
[4] = Metabolic stability in human microsomes assessed as intrinsic clearance; format: ADME, Microsome; settings: read-out: CLH
Summary of the method: (§1)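 Incubation with human liver microsomes; half-life obtained from depletion fit (R² reported), intrinsic clearance expressed per mg microsomal protein (μL/min/mg) and scaled to liver (mL/min/kg).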

[5] = Stability in human plasma assessed as parent compound remaining measured immediately; format: ADME, cell-free; settings: read-out: Stability
[6] = Stability in human plasma assessed as parent compound remaining measured at 60 mins; format: ADME, cell-free; settings: read-out: Stability
[7] = test system: Human immunodeficiency virus 1; assay: Antiviral activity against HIV-1 harboring Y188L mutant infected in human MT4 cells assessed as inhibition of virus-induced cytopathic effect by MTT assay; settings: Human immunodeficiency virus 1, MT4
[8] = Stability in human plasma assessed as parent compound remaining measured at 300 mins; format: ADME, cell-free; settings: read-out: Stability
[9] = Stability in human plasma assessed as half life; format: ADME, cell-free
[10] = Cytotoxicity against human MT4 cells by MTT assay; format: toxicity, cell-based
[11] = Metabolic stability in human liver microsomes assessed as half life; format: ADME, Microsome; summary of the method: as §1
[12] = test system: Human immunodeficiency virus 1; assay: Antiviral activity against wild type HIV-1 IIIB infected in human MT4 cells […]; format: functional, organism-based; settings: Human immunodeficiency virus 1, IIIB
[13] = Selectivity index, ratio of CC50 for cytotoxicity against human MT4 cells to EC50 for antiviral activity against wild type HIV-1 IIIB infected in human MT4 cells; format: toxicity, cell-based; settings: read-out: Ratio CC50/EC50
Summary of the method: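 Selectivity index calculated as CC50/EC50 ratio, both values from MTT viability readout in MT-4 cells, antiviral arm using wild-type HIV-1 IIIB.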

[14] = test system: Human immunodeficiency virus 1; assay: Antiviral activity against HIV-1 harboring K103N mutant infected in human MT4 cells […]; format: functional, organism-based; settings: Human immunodeficiency virus 1, MT4
[15] = test system: Human immunodeficiency virus 1; assay: Antiviral activity against HIV-1 harboring E138K mutant infected in human MT4 cells […]; format: functional, organism-based; settings: Human immunodeficiency virus 1, MT4
[16] = test system: Human immunodeficiency virus 1; assay: Antiviral activity against HIV-1 harboring L100I mutant infected in human MT4 cells […]; format: functional, organism-based; settings: Human immunodeficiency virus 1, MT4
[17] = molecular target: Human immunodeficiency virus type 1 reverse transcriptase (Human immunodeficiency virus 1, UniProt Q72547); assay: Inhibition of wild type HIV-1 Reverse transcriptase
[18] = test system: Human immunodeficiency virus 1; assay: Antiviral activity against HIV-1 harboring Y181C mutant infected in human MT4 cells […]; format: functional, organism-based; settings: Human immunodeficiency virus 1, MT4
[19] = molecular target: Human immunodeficiency virus type 1 reverse transcriptase (Human immunodeficiency virus 1) (UniProt Q72547); assay: Potency index, ratio of Nevirapine IC50 to test compound IC50 for inhibition of wild type HIV-1 Reverse transcriptase
[20] = test system: Human immunodeficiency virus 1; assay: Potency index, ratio of Nevirapine EC50 to test compound EC50 for antiviral activity against HIV-1 harboring E138K mutant infected in human MT4 cells […]; format: functional
[21] = Acute toxicity in ICR mouse at 2 g/Kg, po measured for 2 weeks; format: organism-based; settings: in vivo, 2000 mg/kg, 336 h
Summary of the method: (§2)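 Healthy female and male ICR mice were given a single oral dose of 2 g/kg. Growth, death and toxic symptoms were followed over 2 weeks and compared with a control group.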

[22] = Acute toxicity in ICR mouse assessed as brain lesion at 2 g/Kg, po measured after 14 days; format: organism-based; settings: in vivo, 2000 mg/kg, 336 h, time 14 day
Summary of the method: (§3)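 ICR mice, female and male, received one oral 2 g/kg dose. On day 14 after dosing they were dissected, and organs were examined by histopathology against a control group.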

[23] = Acute toxicity in ICR mouse assessed as change in ALT level at 2 g/Kg, po measured after 14 days; format: organism-based; settings: in vivo, 2000 mg/kg, 336 h, time 14 day
Summary of the method: (§4)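 ICR mice of both sexes received a single oral 2 g/kg dose. On day 14 after dosing, blood was examined for ALT, AST, CREA, UREA and CKMB and compared with control groups.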

[24] = Acute toxicity in ICR mouse assessed as spleen lesion at 2 g/Kg, po measured after 14 days; format: organism-based; settings: in vivo, 2000 mg/kg, 336 h, time 14 day; summary of the method: as §3
[25] = Acute toxicity in ICR mouse assessed as change in CREA level at 2 g/Kg, po measured after 14 days; format: organism-based; settings: in vivo, 2000 mg/kg, 336 h, time 14 day; summary of the method: as §4
[26] = Acute toxicity in ICR mouse assessed as […] kidney at 2 g/Kg, po measured after 14 days; format: organism-based; settings: in vivo, 2000 mg/kg, 336 h, time 14 day; summary of the method: as §3
[27] = test system: Human immunodeficiency virus 1; assay: Potency index, ratio of Efavirenz EC50 to test compound EC50 for antiviral activity against HIV-1 harboring K103N mutant infected in human MT4 cells […]; format: functional
[28] = Acute toxicity in ICR mouse assessed as change in CKMB level at 2 g/Kg, po measured after 14 days; format: organism-based; settings: in vivo, 2000 mg/kg, 336 h, time 14 day; summary of the method: as §4
[29] = Acute toxicity in ICR mouse assessed as heart lesion at 2 g/Kg, po measured after 14 days; format: organism-based; settings: in vivo, 2000 mg/kg, 336 h, time 14 day; summary of the method: as §3
[30] = Acute toxicity in ICR mouse assessed as animal death at 2 g/Kg, po measured for 2 weeks; format: organism-based; settings: in vivo, 2000 mg/kg, 336 h; summary of the method: as §2
[31] = Acute toxicity in ICR mouse assessed as change in UREA level at 2 g/Kg, po measured after 14 days; format: organism-based; settings: in vivo, 2000 mg/kg, 336 h, time 14 day; summary of the method: as §4
[32] = Acute toxicity in ICR mouse assessed as liver lesion at 2 g/Kg, po measured after 14 days; format: organism-based; settings: in vivo, 2000 mg/kg, 336 h, time 14 day; summary of the method: as §3
[33] = test system: Human immunodeficiency virus 1; assay: Potency index, ratio of Efavirenz EC50 to test compound EC50 for antiviral activity against HIV-1 harboring Y188L mutant infected in human MT4 cells […]; format: functional
[34] = Acute toxicity in ICR mouse assessed as change in AST level at 2 g/Kg, po measured after 14 days; format: organism-based; settings: in vivo, 2000 mg/kg, 336 h, time 14 day; summary of the method: as §4
[35] = Acute toxicity in ICR mouse assessed as adverse symptoms at 2 g/Kg, po measured for 2 weeks; format: organism-based; settings: in vivo, 2000 mg/kg, 336 h; summary of the method: as §2
[36] = Acute toxicity in ICR mouse assessed as lung lesion at 2 g/Kg, po measured after 14 days; format: organism-based; settings: in vivo, 2000 mg/kg, 336 h, time 14 day; summary of the method: as §3

Compound `Cc1cc(C#N)cc(C)c1Oc1nc(Nc2ccc(C#N)cc2)nc(N)c1Br` [ETRAVIRINE] has a remaining at 0.25 h [1] of 102%, a remaining at 0.5 h [2] of 95.4% and a remaining at 2 h [3] of 92.1%. The microsomal CLint [4] was 21.1 µL/min/mg, the remaining at 0 min [5] was 100% and the remaining at 1 h [6] was 97%. For the same compound, the pEC50 [7] was 7.70, the remaining at 5 h [8] was 78.5% and the half-life [9] was over 5 h. It also gave a CC50 [10] of over 4600 nM and a half-life [11] of 1.09 h.

For `CNC(c1ccnc(Nc2ccc(C#N)cc2)n1)c1ccc(-c2ccc(C#N)cc2)cc1F` (centres undefined), the pEC50 [12] was 7.19, the selectivity ratio [13] was 196 and the pEC50 [14] was 4.98. It also gave a pEC50 [15] of 6.43, a pEC50 [16] of at most 4.96 and a pIC50 [17] of 6.11. The pEC50 [7] was under 4.90, the CC50 [10] was 13000 nM and the pEC50 [18] was 5.72. For the same compound, the Ratio IC50 [19] was 0.96.

In the case of `Cc1cc(/C=C/C#N)cc(C)c1Nc1ccnc(Nc2ccc(C#N)cc2)n1` [RILPIVIRINE], the remaining at 0.25 h [1] was 102%, the remaining at 0.5 h [2] was 99.4% and the remaining at 2 h [3] was 95.3%. It also gave a microsomal CLint [4] of 108 µL/min/mg, a remaining at 0 min [5] of 100% and a remaining at 1 h [6] of 99.3%. For the same compound, the remaining at 5 h [8] was 97.4% and the half-life [9] was over 5 h.

With `CNC(c1ccnc(Nc2ccc(C#N)cc2)n1)c1ccc(-c2ccc(C#N)cc2)cc1OC(F)(F)F` (centres undefined) the pEC50 [12] was 7.25, the selectivity ratio [13] was 313 and the pEC50 [14] was 5.84. It also gave a pEC50 [15] of 6.49, a pEC50 [16] of 5.71 and a pIC50 [17] of 5.70. It also gave a pEC50 [7] of at most 5.14, a CC50 [10] of 18000 nM and a pEC50 [18] of 5.65. It also gave a Ratio IC50 [19] of 0.38.

Compound `CNC(c1ccnc(Nc2ccc(C#N)cc2)n1)c1ccc(-c2ccc(C#N)cc2)cc1C(F)(F)F` (centres undefined) has a pEC50 [12] of 7.41, a selectivity ratio [13] of 363 and a pEC50 [14] of 5.87. It also gave a pEC50 [15] of 6.74, a pEC50 [16] of 5.61 and a pIC50 [17] of 6.31. It also gave a pEC50 [7] of 5.12, a CC50 [10] of 15000 nM and a pEC50 [18] of 5.93. The Ratio IC50 [19] was 1.5.

Work on `CNC(c1ccnc(Nc2ccc(C#N)cc2)n1)c1ccc(-c2ccc(C#N)cc2)cc1OC` (centres undefined) yielded a pEC50 [12] of 7.44, a selectivity ratio [13] of 354 and a pEC50 [14] of 6.03. The pEC50 [15] was 6.65, the pEC50 [16] was 5.63 and the pIC50 [17] was 6.02. For the same compound, the pEC50 [7] was 5.14, the CC50 [10] was 13000 nM and the pEC50 [18] was 5.89. For the same compound, the Ratio IC50 [19] was 0.78.

With `COc1cc(-c2ccc(C#N)cc2)ccc1/C(=N\N)c1ccnc(Nc2ccc(C#N)cc2)n1` the “Ratio EC50” value [20] was 7.5, the Activity [21] was “Non-toxic” and the pEC50 [12] was 8.30. For the same compound, the remaining at 0.25 h [1] was 104%, the Activity [22] was “Non-toxic” and the selectivity ratio [13] was 11000. For the same compound, the Activity [23] was “Non-toxic”, the pEC50 [14] was 8.00 and the Activity [24] was “Non-toxic”. For the same compound, the Activity [25] was “Non-toxic”, the Activity [26] was “Non-toxic” and the remaining at 0.5 h [2] was 101%. The pEC50 [15] was 7.68, the remaining at 2 h [3] was 98.2% and the pEC50 [16] was 8.15. For the same compound, the pIC50 [17] was 7.09, the “Ratio EC50” value [27] was 8.6 and the Activity [28] was “Non-toxic”. For the same compound, the microsomal CLint [4] was 37 µL/min/mg, the Activity [29] was “Non-toxic” and the remaining at 0 min [5] was 100%. For the same compound, the remaining at 1 h [6] was 101%, the Activity [30] was “Non-toxic” and the pEC50 [7] was 6.83. The Activity [31] was “Non-toxic”, the Activity [32] was “Non-toxic” and the “Ratio EC50” value [33] was 2. For the same compound, the Activity [34] was “Non-toxic”, the remaining at 5 h [8] was 94.7% and the half-life [9] was over 5 h. For the same compound, the CC50 [10] was 54000 nM, the pEC50 [18] was 7.66 and the half-life [11] was 0.625 h. The Activity [35] was “Non-toxic” and the Activity [36] was “Non-toxic”.

Reference: ChEMBL document CHEMBL6153064, “Structure-based discovery of novel diarylpyrimidines as potent and selective Non-Nucleoside reverse transcriptase inhibitors: From CH(CN)-Biphenyl-Diarylpyrimidines to CNNH2-Biphenyl-Diarylpyrimidines” (Eur J Med Chem, 2025)
